Experimental data: ChEMBL document CHEMBL2010770, “Dimeric 3,5-bis(benzylidene)-4-piperidones: a novel cluster of tumour-selective cytotoxins possessing multidrug-resistant properties” (Eur J Med Chem, 2012)
Active and inactive are the calls of the source. No cut-off for these calls is given here.

Assays:
[1] = Cytotoxicity against human HPLF cells after 48 hrs; assay type: cell-based
Method in brief: (§1)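 Cells were exposed to a dose range for 48 h, following a literature method. CC50 was read from the dose–response curve.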

COLO 205 = test: Cytotoxicity against human COLO205 cells; assay type: functional, cell-based
Method in brief: (§2)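 Human colon cancer and leukaemia line panel. Compounds tested from 10^-4 to 10^-8 M, and IC50 values determined.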

HCC 2998 = test: Cytotoxicity against human HCC2998 cells; assay type: functional, cell-based; method in brief: as §2
HCT-116 = test: Cytotoxicity against human HCT116 cells; assay type: functional, cell-based; method in brief: as §2
HCT-15 = test: Cytotoxicity against human HCT15 cells; assay type: functional, cell-based; method in brief: as §2
HT-29 = test: Cytotoxicity against human HT-29 cells; assay type: functional, cell-based; method in brief: as §2
KM12 = test: Cytotoxicity against human KM12 cells; assay type: functional, cell-based; method in brief: as §2
SW-620 = test: Cytotoxicity against human SW620 cells; assay type: functional, cell-based; method in brief: as §2
HL-60(TB) = test: Cytotoxicity against human HL-60(TB) cells; assay type: functional, cell-based; method in brief: as §2
K562 = test: Cytotoxicity against human K562 cells; assay type: functional, cell-based; method in brief: as §2
RPMI-8226 = test: Cytotoxicity against human RPMI8226 cells; assay type: functional, cell-based; method in brief: as §2
HSC-2 [2] = test: Ratio of melphalan CC50 to compound CC50 for human HSC2 cells; assay type: functional
HSC-3 [3] = test: Ratio of melphalan CC50 to compound CC50 for human HSC3 cells; assay type: functional
HSC-4 [4] = test: Ratio of melphalan CC50 to compound CC50 for human HSC4 cells; assay type: functional
[5] = biological target: T1, ATP-dependent translocase ABCB1 (Homo sapiens, UniProt P08183); test: Inhibition of human MDR1-mediated multidrug resistant in mouse L5178Y cells at 4 uM treated 10 mins before rhodamine 123 challenge measured after 20 mins relative to control; assay type: cell-based
T1 sequence (P08183 whole entry): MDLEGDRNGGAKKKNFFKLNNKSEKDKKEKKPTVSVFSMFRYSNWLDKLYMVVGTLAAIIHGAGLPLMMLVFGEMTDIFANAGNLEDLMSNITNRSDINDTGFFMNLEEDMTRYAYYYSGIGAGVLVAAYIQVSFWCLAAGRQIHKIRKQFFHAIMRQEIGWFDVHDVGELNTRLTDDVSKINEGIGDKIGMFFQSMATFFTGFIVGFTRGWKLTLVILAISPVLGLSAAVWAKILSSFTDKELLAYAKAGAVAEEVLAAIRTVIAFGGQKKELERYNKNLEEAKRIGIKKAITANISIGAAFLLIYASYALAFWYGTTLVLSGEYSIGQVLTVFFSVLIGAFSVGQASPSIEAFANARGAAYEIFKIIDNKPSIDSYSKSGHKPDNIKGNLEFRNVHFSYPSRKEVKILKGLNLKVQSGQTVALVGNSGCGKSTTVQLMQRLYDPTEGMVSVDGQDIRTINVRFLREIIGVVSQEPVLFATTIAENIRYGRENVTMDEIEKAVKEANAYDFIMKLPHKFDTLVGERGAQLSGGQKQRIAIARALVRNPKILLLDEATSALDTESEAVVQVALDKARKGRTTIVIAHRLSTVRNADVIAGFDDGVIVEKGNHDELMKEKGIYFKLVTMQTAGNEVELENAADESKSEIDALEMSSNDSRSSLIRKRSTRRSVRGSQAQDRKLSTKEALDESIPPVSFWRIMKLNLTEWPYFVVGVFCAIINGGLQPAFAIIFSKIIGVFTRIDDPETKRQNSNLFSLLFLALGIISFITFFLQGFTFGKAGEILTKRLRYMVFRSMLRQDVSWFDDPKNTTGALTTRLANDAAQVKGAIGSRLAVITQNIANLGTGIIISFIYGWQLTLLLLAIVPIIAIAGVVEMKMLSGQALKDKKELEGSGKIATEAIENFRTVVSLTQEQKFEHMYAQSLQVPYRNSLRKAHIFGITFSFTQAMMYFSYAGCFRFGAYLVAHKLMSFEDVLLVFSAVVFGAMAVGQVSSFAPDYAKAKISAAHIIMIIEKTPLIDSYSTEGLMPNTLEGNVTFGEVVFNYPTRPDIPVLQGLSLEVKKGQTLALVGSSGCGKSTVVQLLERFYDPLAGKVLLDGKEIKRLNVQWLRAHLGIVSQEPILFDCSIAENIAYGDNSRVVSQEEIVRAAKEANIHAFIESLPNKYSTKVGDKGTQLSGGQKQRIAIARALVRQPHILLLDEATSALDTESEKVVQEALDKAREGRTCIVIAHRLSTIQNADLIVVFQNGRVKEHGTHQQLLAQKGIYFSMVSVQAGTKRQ
Method in brief: (§3)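 Compounds in DMSO were added at room temperature to mdr1-transfected and parental L5178Y cells. After 10 min, rhodamine 123 was added, followed by 20 min at 37 °C. Cellular rhodamine fluorescence was measured and expressed as fluorescence activity ratio (FAR); FAR >1 indicates MDR reversal.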

[6] = biological target: T1, ATP-dependent translocase ABCB1; test: Inhibition of human MDR1-mediated multidrug resistant in mouse L5178Y cells at 40 uM treated 10 mins before rhodamine 123 challenge measured after 20 mins relative to control; assay type: cell-based; method in brief: as §3
MOLT-4 = test: Growth inhibition of human Molt4/C8 cells; assay type: functional, cell-based
CCRF-CEM = test: Growth inhibition of human CEM cells; assay type: functional, cell-based
L1210 = test: Growth inhibition of mouse L1210 cells; assay type: functional, cell-based
HSC-2 [7] = test: Cytotoxicity against human HSC2 cells after 48 hrs; assay type: functional; conditions: HSC-2, 48 h
Method in brief: (§4)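 Human HSC-2, HSC-3, HSC-4 squamous carcinoma and HL-60 promyelocytic leukaemia cells incubated with compound for 48 h. CC50, the concentration killing 50% of cells, read from a dose–response curve.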

HSC-2 [8] = test: Selectivity index, ratio of CC50 for human normal cells to CC50 for human HSC2 cells; assay type: functional
HSC-3 [9] = test: Cytotoxicity against human HSC3 cells after 48 hrs; assay type: functional; conditions: HSC-3, 48 h; method in brief: as §4
HSC-3 [10] = test: Selectivity index, ratio of CC50 for human normal cells to CC50 for human HSC3 cells; assay type: functional
HSC-4 [11] = test: Cytotoxicity against human HSC4 cells after 48 hrs; assay type: functional; conditions: HSC-4, 48 h; method in brief: as §4
HSC-4 [12] = test: Selectivity index, ratio of CC50 for human normal cells to CC50 for human HSC4 cells; assay type: functional
HL-60 [13] = test: Cytotoxicity against human HL60 cells after 48 hrs; assay type: functional; conditions: HL-60, 48 h; method in brief: as §4
HL-60 [14] = test: Selectivity index, ratio of CC50 for human normal cells to CC50 for human HL60 cells; assay type: functional
[15] = Cytotoxicity against human HGF cells after 48 hrs; assay type: cell-based; method in brief: as §1

Structure (SMILES)	CC50 at 48 h [1] [µM]	IC50 (COLO 205) [µM]	IC50 (HCT-116) [µM]	IC50 (HCT-15) [µM]	IC50 (SW-620) [µM]	IC50 (HL-60(TB)) [µM]	Ratio [5]	Ratio [6]	growth inhibition (GI) (MOLT-4)	growth inhibition (GI) (CCRF-CEM)	growth inhibition (GI) (L1210)	CC50 (HSC-2 [7]) [µM]	Ratio (HSC-2 [8])	CC50 (HSC-3 [9]) [µM]	Ratio (HSC-3 [10])	CC50 (HSC-4 [11]) [µM]	Ratio (HSC-4 [12])	CC50 (HL-60 [13]) [µM]	Ratio (HL-60 [14])	CC50 at 48 h [15] [µM]	also measured
O=C1/C(=C/c2ccccc2)CN(C(=O)c2ccccc2C(=O)N2C/C(=C\c3ccccc3)C(=O)/C(=C/c3ccccc3)C2)C/C1=C\c1ccccc1	8.5	0.21	0.03	0.35	0.3	0.21	46.5	51.5	Active	Active	Active	0.026	189	0.076	64.7	0.082	60	0.11	44.7	5.7	IC50 (HCC 2998): 0.2 µM; IC50 (HT-29): 0.17 µM; IC50 (KM12): 0.21 µM; IC50 (K562): 0.21 µM; IC50 (RPMI-8226): 0.06 µM; Ratio (HSC-2 [2]): 335; Ratio (HSC-3 [3]): 329; Ratio (HSC-4 [4]): 390
O=C1/C(=C/c2ccccc2)CN(C(=O)CCCCCCC(=O)N2C/C(=C\c3ccccc3)C(=O)/C(=C/c3ccccc3)C2)C/C1=C\c1ccccc1	17	–	–	–	–	–	49.2	55.7	Active	Active	Active	0.17	61.2	0.21	49.5	0.62	16.8	1.3	8	13	–
O=c1[nH]cc(F)c(=O)[nH]1 [FLUOROURACIL]	–	–	–	–	380	> 2510	–	–	–	–	–	–	–	–	–	–	–	–	–	–	–
O=C1/C(=C/c2ccccc2)CN(C(=O)c2cccc(C(=O)N3C/C(=C\c4ccccc4)C(=O)/C(=C/c4ccccc4)C3)c2)C/C1=C\c1ccccc1	46	2.4	0.2	1.7	0.36	2.04	38.9	61.3	Active	Active	Active	3.2	11.3	6.3	5.76	8	4.54	6.6	5.5	42	IC50 (HT-29): 0.55 µM; IC50 (KM12): 0.35 µM; IC50 (K562): 1.55 µM; IC50 (RPMI-8226): 0.73 µM
O=C1/C(=C/c2ccccc2)CN(C(=O)C(=O)N2C/C(=C\c3ccccc3)C(=O)/C(=C/c3ccccc3)C2)C/C1=C\c1ccccc1	5.3	0.36	0.03	0.3	0.07	0.2	19.3	41.1	Active	Active	Active	0.085	38.4	0.15	21.7	0.2	16.3	0.11	29.6	3.8	IC50 (HCC 2998): 0.19 µM; IC50 (HT-29): 0.17 µM; IC50 (KM12): 0.04 µM; IC50 (K562): 0.2 µM; IC50 (RPMI-8226): 0.25 µM
O=C1/C(=C/c2ccccc2)CN(C(=O)CCCC(=O)N2C/C(=C\c3ccccc3)C(=O)/C(=C/c3ccccc3)C2)C/C1=C\c1ccccc1	3.9	–	–	–	–	–	50.2	73.4	Active	Active	Active	0.071	34.8	0.17	14.5	0.19	13	0.39	6.33	2.9	–
